TRPML3 ag: human TRPML3 channel agonists, primary screen, cell-based, HEK293 TRPML3-YFP, Fluo-8 calcium fluorescence, 3 µM. activation, % at 3 µM. 0.29% of 220,000 active. Mucolipin-3 (Homo sapiens), Q8TDD5. 100% = the carbachol control signal;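 active means activation above its plate's cutoff, the mean activation of the plate's test wells plus 3 SD, cut at about 12% in these data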;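 further: 0% = DMSO only wells and 100% = carbachol wells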
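Test system: HEK293 cells stably carrying human TRPML3-YFP; Doses: single dose, 3 µM final nominal compound, 0.3% DMSO final; Schedule: dye loading 1 h 37 °C then 30 min ambient, 125 s read; Technique: Fluo-8 calcium fluorescence; Benchmarks: high control carbachol 87 µM, low control DMSO.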
OX1R antag-1: antagonists of human orexin 1 receptor (OX1R); inhibition, % at 6.6 µM; 1.8% of 330,000 active; AID 485270, 2010; OX1R-expressing cells, FRET antagonist read-out; in the data active means inhibition mostly above about 38%, no sharp cut-off; inactive means mostly below about 40%;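 further: 0% = agonist challenge alone and 100% = reference antagonist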
Target sequence (O43613 whole entry, looked up): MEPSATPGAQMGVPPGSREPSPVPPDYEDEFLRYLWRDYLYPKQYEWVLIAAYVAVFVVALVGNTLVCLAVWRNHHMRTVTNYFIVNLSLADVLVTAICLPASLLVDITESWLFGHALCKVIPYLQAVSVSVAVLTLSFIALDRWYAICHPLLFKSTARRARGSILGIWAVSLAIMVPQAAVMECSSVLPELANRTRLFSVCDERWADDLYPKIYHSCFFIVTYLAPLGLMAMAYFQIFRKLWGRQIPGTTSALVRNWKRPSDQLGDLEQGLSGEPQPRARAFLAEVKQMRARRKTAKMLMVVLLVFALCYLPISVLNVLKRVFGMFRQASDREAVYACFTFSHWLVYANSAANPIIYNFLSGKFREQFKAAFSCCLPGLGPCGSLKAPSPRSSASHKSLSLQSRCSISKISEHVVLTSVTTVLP
TRPN1 ag: zebrafish TRPN1 channel agonists, primary screen, cell-based, HEK293, calcium fluorescence. activation, % at 3 µM. 0.18% of 220,000 active. transient receptor potential cation channel N1 (TRPN1/NompC), Danio rerio. HEK293 zebrafish TRPN1-YFP, Fluo-8 calcium fluorescence; 100% = response to 87 µM carbachol. AID 1424, 2008;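 active means activation above its plate's cutoff, the mean activation of test wells on that plate plus 3 SD, cut at about 19% in these data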;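 further: 0% = DMSO alone and 100% = 87 µM carbachol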
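Material – zebrafish TRPN1-YFP in HEK293 cells · Doses – 3 µM single point · Schedule – dye 1 h 37 °C plus 30 min RT · Signal – Fluo-8 calcium fluorescence, excitation 470-495 nm, emission 515-575 nm · Read-out – % activation versus carbachol response · Control set – carbachol high, DMSO low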
GPR7 antagonist: GPR7 receptor antagonists, primary screen, cell-based, fluorescence, single concentration. Neuropeptides B/W receptor type 1 (Homo sapiens), P48145. GPR7-expressing cells, fluorescence antagonist assay. inhibition, % at 4.4 µM. 1.1% of 290,000 active; in the data active means inhibition above about 16%, passing the limit was not always enough;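 further: cells stimulated with the agonist NPW; 0% = agonist with vehicle and 100% = vehicle without agonist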
CHO parental Ca: ATP-evoked calcium signal inhibitors, parental CHO, primary screen, counter-screen for OX1R antagonist project, cell-based, fluorescence, Fluo-8 calcium dye; parental CHO-K1, ATP-induced calcium, Fluo-8 fluorescence; inhibition, % at 5.6 µM; 0.63% of 330,000 active;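 active means inhibition above that plate's mean sample inhibition plus 3 SD, cut at about 26% in these data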;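 further: 0% = ATP-challenged DMSO wells and 100% = DMSO wells without ATP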
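Assay system – parental CHO cells · Reagent – ATP stimulus · Detection – intracellular calcium via Fluo-8 no-wash fluorescent dye · Evaluation – percent inhibition of ATP-evoked calcium rise, normalized to controls · Controls – ATP wells versus no-ATP DMSO wells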
OX1R antag-2: OX1R (HCRTR1) antagonists, primary screen, fluorescence, CHO/OX1R cells, Fluo-8 calcium, orexin A; Orexin/Hypocretin receptor type 1 (Homo sapiens), O43613; Fluo-8 calcium fluorescence; inhibition, % at 5 µM; 0.43% of 330,000 active;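 active means inhibition above its plate's threshold, mean inhibition of all tested compounds on the plate plus 3 SD, cut at about 37% in these data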;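 further: 0% = orexin A challenge wells and 100% = SB-334867-A antagonist wells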
An asterisk follows results filed as active; nt = no result shown. Rows were chosen to be rich in hits. Some 3.2% of all compounds tested hit in one or more screens of this group.

SMILES	TRPML3 ag	OX1R antag-1	TRPN1 ag	GPR7 antagonist	CHO parental Ca	OX1R antag-2
Cc1ccccc1NC(=O)C1CCCN1S(=O)(=O)c1cccc2cccnc12 (centres undefined)	0	43*	1	-5	0	6
COc1cccc(N(CC(=O)NCc2ccco2)C(=O)CCC(=O)Nc2nccs2)c1	1	13	2	4	-17	-20
CCC(C)(C(=O)NC1CCCC1)N(CC1CCCO1)C(=O)c1ccc2c(c1)OCO2 (centres undefined)	1	16	-2	0	-4	-17
O=C(CN1C(=O)c2cccnc2Oc2ccc(Cl)cc21)NC1CCCCC1	nt	20	nt	-2	-21	-20
O=[N+]([O-])c1cccc(C2NCC(c3ccccc3Cl)c3c2[nH]c2ccccc32)c1 (centres undefined)	1	18	2	13	50*	53*
O=C(C1CCOCC1)N1CCC(CO)(CCc2ccccc2)CC1	0	8	2	-1	-22	-16
COc1ccc(CCNC(=O)CSCC(=O)Nc2cc(S(C)(=O)=O)ccc2Cl)cc1	nt	15	nt	nt	-22	-3
Cc1nn(CC(=O)NC(=O)NC2CCCCC2C)c(=O)c(C#N)c1C (centres undefined)	nt	6	nt	nt	-15	-16
CC(=O)NCCNC(=O)c1ccc(Sc2ccccc2)c([N+](=O)[O-])c1	-1	39	-2	-14	-13	-18
O=C(CCNS(=O)(=O)c1ccccc1F)OCc1ccccc1Cl	nt	2	nt	nt	-5	-15
COC(=O)C(NC(=O)c1ccc(F)cc1)(Nc1nc(C)cs1)C(F)(F)F (centres undefined)	0	12	1	17*	-20	-31
Cc1ccc2c(c1)c(C)c(C)n2CC(O)Cn1nnc2ccccc21 (centres undefined)	0	63*	2	-6	-22	-22
CCN(CC)CCNc1ccc2nnc(CCNS(=O)(=O)c3ccc(C)cc3)n2n1	1	11	1	-9	2	3
NS(=O)(=O)c1ccc(NC(=O)COC(=O)c2ccc([N+](=O)[O-])s2)cc1	1	37	0	-5	-1	8
CCc1ccc(NC(=O)CSc2nnc(CNC(=O)c3cccs3)o2)cc1	nt	15	nt	-13	2	-5
CC(=O)c1sc(NC(=O)c2cc(-c3ccccc3)nn2-c2ccccc2)nc1C	0	66*	-1	3	-18	-5
c1csc(COc2ccccc2CNC2CCCCC2)c1	0	7	-2	24*	-9	-16
CC(=O)Nc1ccc(Cl)cc1C1COC(=O)C1=N (centres undefined)	0	12	1	8	11	6
Cc1onc(-c2ccccc2Cl)c1C(=O)NCCn1c(C)cc2ccccc21	nt	46*	nt	7	-3	7
Cn1c(C(=O)N2CCC(C(=O)N3CCOCC3)CC2)cc2sccc21	0	6	2	20*	2	-4
Cn1c(=O)c2[nH]c(COc3ccc(C(C)(C)C)cc3)nc2n(C)c1=O	3	36	9	-17	54*	46*
COCCN(C(=O)CSc1nnc(-c2ccccc2F)n1C)c1c(N)n(Cc2ccccc2)c(=O)[nH]c1=O	2	9	1	6	-4	-12
O=[N+]([O-])c1ccc2c(c1)S(=O)c1ccccc1-2 (centres undefined)	1	75*	0	-15	-28	-6
Cc1ccc(NCC(=O)N/N=C\c2ccc([N+](=O)[O-])o2)cc1	1	24	1	5	9	-2
CCN(CC)c1ccc(/C=N/NC(=O)c2ccc([N+](=O)[O-])cc2)cc1	1	17	0	9	-8	-3
SMILES	TRPML3 ag	OX1R antag-1	TRPN1 ag	GPR7 antagonist	CHO parental Ca	OX1R antag-2
OC(COCc1ccc(Cl)cc1)CN1CCCCC1 (centres undefined)	nt	10	nt	15	-3	-2
COc1cccc(N=Nc2ccc3cccnc3c2O)c1	nt	15	nt	4	83*	53*
O=C(c1ccccc1)c1cc[n+]([O-])cc1	0	42*	0	-7	-3	-14
N#C/C(=C/c1ccc(-c2ccc(S(N)(=O)=O)cc2)o1)c1nc2ccccc2s1	14*	20	13	11	64*	80*
O=C(Nc1ccc(SC(F)F)cc1)c1ccc2nccnc2c1	3	52*	8	-2	52*	86*
COc1ccc(S(=O)(=O)N2CCc3ccccc32)cc1C(=O)N(CC(C)C)C1CCS(=O)(=O)C1 (centres undefined)	nt	22	nt	nt	-27	-32
FC(F)(F)c1cccc(NC(=S)NCc2ccccn2)c1	-1	13	0	20*	-9	-5
O=C(NCCCN1CCCC1=O)C(=O)NCC1OCCCN1S(=O)(=O)c1cc(F)ccc1F (centres undefined)	nt	7	nt	-28	-2	-1
O=C(NN=Cc1ccc(F)cc1)c1ccccc1NS(=O)(=O)c1cccs1	nt	25*	nt	nt	-6	-6
Nc1ccccc1SC1CC(=O)N(c2ccc(Cl)c(Cl)c2)C1=O (centres undefined)	1	7	2	-6	34*	24
CCc1ccc(OCC(=O)Nc2ccncc2)c(Br)c1	nt	4	nt	-4	27	28
O=C(O)c1ccc(S(=O)(=O)c2ccc3c(c2)C(=O)N(CC2CCCO2)C3=O)cc1 (centres undefined)	0	42	0	17	1	-2
Cc1sc(NC(=O)c2ccco2)c(C(c2cccnc2)N2CCC(C)CC2)c1C (centres undefined)	1	1	2	20*	-26	4
Cc1ccc(C(C(=O)NCc2ccccc2)N(Cc2cccs2)C(=O)c2ccc3c(c2)OCCO3)cc1 (centres undefined)	0	58*	0	-14	6	13
O=C(Nc1ncc([N+](=O)[O-])s1)c1cccs1	nt	75*	nt	-4	2	7
COc1ccc(CC2(CO)CCN(S(=O)(=O)c3cccc4cccnc34)CC2)cc1	nt	5	nt	-6	-4	-14
O=C(c1ccc([N+](=O)[O-])o1)N1CCCCCC1	nt	28*	nt	nt	1	-14
